Laboratory results as given in ChEMBL document CHEMBL2086288, “Synthesis, antimicrobial and cytotoxicity study of 1,3-disubstituted-1H-naphtho[1,2-e][1,3]oxazines” (2012).

Legend:
MCF7 [1] = assay: Growth inhibition of human MCF7 cells at 50 uM after 48 hrs by MTT assay; assay type: functional; conditions: MCF7, 48 h, read-out: GI
How it was run: (§1)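 Cells from ECACC are kept in RPMI-1640 with 10% FCS and 1% penicillin at 37 °C in 5% CO2. They are seeded at 3×10^3 cells/well and dosed after 24 h from filter-sterilized DMSO stocks, then treated for 48 h. MTT (2.5 mg/mL in PBS) is added, formazan is dissolved in DMSO, and A570 is read. Viability is given as % of untreated.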

Staphylococcus aureus = assay: Antibacterial activity against Staphylococcus aureus MTCC 2901 after 24 hrs by tube dilution method; assay type: functional
A549 [2] = assay: Growth inhibition of human A549 cells at 10 uM after 48 hrs by MTT assay; assay type: functional; conditions: A549, 48 h, read-out: GI; how it was run: as §1
A549 [3] = assay: Growth inhibition of human A549 cells after 48 hrs by MTT assay; assay type: functional, cell-based; how it was run: as §1
Bacillus subtilis = assay: Antibacterial activity against Bacillus subtilis MTCC 2063 after 24 hrs by tube dilution method; assay type: functional
Escherichia coli = assay: Antibacterial activity against Escherichia coli MTCC 1652 after 24 hrs by tube dilution method; assay type: functional
HCT-116 [4] = assay: Growth inhibition of human HCT116 cells at 10 uM after 48 hrs by MTT assay; assay type: functional; conditions: HCT-116, 48 h, read-out: GI; how it was run: as §1
Candida albicans = assay: Antifungal activity against Candida albicans MTCC 227 after 48 hrs by tube dilution method; assay type: functional
Aspergillus niger = assay: Antifungal activity against Aspergillus niger MTCC 8184 after 7 days by tube dilution method; assay type: functional
How it was run: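 Tube (serial) dilution MIC in Sabouraud dextrose broth I.P., 25 °C for 7 days. Results are recorded as MIC and reported as pMIC in mM.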

MCF7 [5] = assay: Growth inhibition of human MCF7 cells after 48 hrs by MTT assay; assay type: functional, cell-based; how it was run: as §1
MCF7 [6] = assay: Growth inhibition of human MCF7 cells at 10 uM after 48 hrs by MTT assay; assay type: functional; conditions: MCF7, 48 h, read-out: GI; how it was run: as §1
HCT-116 [7] = assay: Growth inhibition of human HCT116 cells at 50 uM after 48 hrs by MTT assay; assay type: functional; conditions: HCT-116, 48 h, read-out: GI; how it was run: as §1
HCT-116 [8] = assay: Growth inhibition of human HCT116 cells after 48 hrs by MTT assay; assay type: functional, cell-based; how it was run: as §1
A549 [9] = assay: Growth inhibition of human A549 cells at 50 uM after 48 hrs by MTT assay; assay type: functional; conditions: A549, 48 h, read-out: GI; how it was run: as §1
PC-3 [10] = assay: Growth inhibition of human PC3 cells at 10 uM after 48 hrs by MTT assay; assay type: functional; conditions: PC-3, 48 h, read-out: GI; how it was run: as §1
PC-3 [11] = assay: Growth inhibition of human PC3 cells at 50 uM after 48 hrs by MTT assay; assay type: functional; conditions: PC-3, 48 h, read-out: GI; how it was run: as §1
A549 [12] = assay: Growth inhibition of human A549 cells at 20 uM after 48 hrs by MTT assay; assay type: functional; conditions: A549, 48 h, read-out: GI
How it was run: (§2)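 Cells from ECACC, grown in RPMI-1640 with 10% FCS and 1% penicillin, 37 °C, 5% CO2. Seeded at 3×10^3 cells/well in 100 µL medium. Compounds added 24 h later from filter-sterilized DMSO stocks. MTT (2.5 mg/mL in PBS, 20 µL) added, then at least 4 h incubation. Formazan dissolved in DMSO after 48 h treatment, absorbance read at 570 nm. Results given as % viable cells versus untreated.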

HCT-116 [13] = assay: Growth inhibition of human HCT116 cells at 20 uM after 48 hrs by MTT assay; assay type: functional; conditions: HCT-116, 48 h, read-out: GI; how it was run: as §2
PC-3 [14] = assay: Growth inhibition of human PC3 cells at 1 uM after 48 hrs by MTT assay; assay type: functional; conditions: PC-3, 48 h, read-out: GI; how it was run: as §1
MCF7 [15] = assay: Growth inhibition of human MCF7 cells at 1 uM after 48 hrs by MTT assay; assay type: functional; conditions: MCF7, 48 h, read-out: GI; how it was run: as §1
A549 [16] = assay: Growth inhibition of human A549 cells at 1 uM after 48 hrs by MTT assay; assay type: functional; conditions: A549, 48 h, read-out: GI; how it was run: as §1

| SMILES | inhibition of growth at 50 µM (MCF7 [1]) [%] | -logMIC (Staphylococcus aureus) | inhibition of growth at 10 µM (A549 [2]) [%] | growth inhibition (GI) (A549 [3]) | -logMIC (Bacillus subtilis) | -logMIC (Escherichia coli) | inhibition of growth at 10 µM (HCT-116 [4]) [%] | -logMIC (Candida albicans) | -logMIC (Aspergillus niger) | growth inhibition (GI) (MCF7 [5]) | inhibition of growth at 10 µM (MCF7 [6]) [%] | inhibition of growth at 50 µM (HCT-116 [7]) [%] | growth inhibition (GI) (HCT-116 [8]) | inhibition of growth at 50 µM (A549 [9]) [%] | inhibition of growth at 10 µM (PC-3 [10]) [%] | inhibition of growth at 50 µM (PC-3 [11]) [%] | also measured |
| --- | --- | --- | --- | --- | --- | --- | --- | --- | --- | --- | --- | --- | --- | --- | --- | --- | --- |
| Fc1ccc(C2=NC(c3ccccc3)c3c(ccc4ccccc34)O2)cc1 (stereo not given) | 51 | 1.75 | 18 | Dose-dependent effect | 2.05 | 2.35 | 12 | 1.75 | 1.45 | Dose-dependent effect | 29 | 56 | Dose-dependent effect | 50 | 14 | 39 | – |
| O=c1[nH]cc(F)c(=O)[nH]1 [FLUOROURACIL] | – | – | – | – | – | – | – | – | – | – | – | – | – | – | – | – | inhibition of growth at 20 µM (A549 [12]): 79%; inhibition of growth at 20 µM (HCT-116 [13]): 78% |
| Fc1ccc(C2=NC(c3ccc(F)cc3)c3c(ccc4ccccc34)O2)cc1 (stereo not given) | 50 | 2.07 | 20 | Dose-dependent effect | 1.77 | 1.47 | 5 | 1.77 | 1.47 | Dose-dependent effect | 36 | 51 | Dose-dependent effect | 50 | 22 | 29 | – |
| CO[C@@]12[C@H](COC(N)=O)C3=C(C(=O)C(C)=C(N)C3=O)N1C[C@@H]1N[C@@H]12 [MITOMYCIN] | – | – | – | – | – | – | – | – | – | – | – | – | – | – | – | – | inhibition of growth at 1 µM (PC-3 [14]): 70%; inhibition of growth at 1 µM (MCF7 [15]): 82%; inhibition of growth at 1 µM (A549 [16]): 70% |
| COc1ccc(C2=NC(c3ccccc3)c3c(ccc4ccccc34)O2)cc1 (stereo not given) | 42 | 1.77 | 19 | – | 1.77 | 2.37 | 8 | 1.77 | 1.47 | – | 37 | 14 | – | 43 | 19 | 23 | – |
